Data on one molecule can be found in ChEMBL document CHEMBL4190396, “Discovery of Novel Small-Molecule Inhibitors of NF-κB Signaling with Antiinflammatory and Anticancer Properties” (J Med Chem, 2018).

In general, IC50 refers to the concentration that inhibits the measured activity by half.

The source made the active and inactive calls. The calls are words filed in the database; no cut-off is given here.

In assay [1] the test system is HeLa. Briefly: Cell cycle arrest in human HeLa cells assessed as accumulation at S phase at 5 uM after 24 hrs by propidium iodide staining based flow cytometry (reference value: 34.9%). The assay is classed as functional. The procedure, abridged:
(§1)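 HeLa cells, 3×10^5/well, attached overnight, switched to serum-free medium for synchronisation, then DMSO or 5, 10, 20 µM for 24 h; cells fixed, PI-stained, G0/G1, S and G2/M fractions by flow cytometry; n = 3, mean ± SD.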
In general terms: Flow cytometry measures light scatter and fluorescence of single cells or particles in a stream.

The target in assay [2] is Protein kinase C (PKC) (Homo sapiens) (UniProt O94806+P41743+P17252+P05129+Q05655+P05771+Q05513+Q02156+P24723+Q15139+Q04759). The experiment in a line: (§2) Inhibition of PKC in TLR null HEK-blue cells assessed as inhibition of PMA-induced NF-kappaB activation-mediated SEAP production after 24 hrs by Quanti-blue-based assay. It is filed as cell-based.
The target in another assay is Protein kinase C (PKC). Described as §2. It is filed as cell-based, Homo sapiens.
Assay [3] in a line: Inhibition of IFN-gamma-induced NFkappaB activation in mouse RAW264.7 cells assessed as reduction in nitric oxide production after 18 hrs by DAN assay. It is filed as cell-based. The settings on record: RAW264.7, 18 h. In outline: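 Mouse RAW 264.7 macrophages stimulated with IFN-γ alongside compound; NF-κB-mediated NO output measured by the 2,3-diaminonaphthalene (DAN) nitrite assay.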

For assay [4], the target named is Interleukin-1 receptor type 1 (Homo sapiens, UniProt P14778). Briefly: Inhibition of IL1R in TLR null HEK-blue cells assessed as decrease in IL-1beta-stimulated NF-kappaB activation-mediated SEAP production after 24 hrs by Quanti-blue-based assay. The assay is classed as cell-based.
Chain of Interleukin-1 receptor type 1 (P14778 whole entry): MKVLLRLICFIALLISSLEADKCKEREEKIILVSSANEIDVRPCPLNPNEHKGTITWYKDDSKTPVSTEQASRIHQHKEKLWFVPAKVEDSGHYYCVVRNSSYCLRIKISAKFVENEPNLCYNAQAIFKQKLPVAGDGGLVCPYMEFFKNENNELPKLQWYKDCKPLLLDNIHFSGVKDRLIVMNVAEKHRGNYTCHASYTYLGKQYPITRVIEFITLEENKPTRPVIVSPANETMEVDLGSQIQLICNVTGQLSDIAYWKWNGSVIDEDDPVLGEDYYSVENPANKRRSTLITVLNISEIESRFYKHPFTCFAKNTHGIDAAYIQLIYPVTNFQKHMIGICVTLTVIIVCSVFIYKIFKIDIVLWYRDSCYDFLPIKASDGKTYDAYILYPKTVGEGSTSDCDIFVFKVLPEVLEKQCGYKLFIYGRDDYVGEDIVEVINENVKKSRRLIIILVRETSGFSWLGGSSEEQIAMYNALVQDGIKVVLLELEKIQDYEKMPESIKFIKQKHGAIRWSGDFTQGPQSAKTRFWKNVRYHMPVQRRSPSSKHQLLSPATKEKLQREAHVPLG
Assay [5] deals with T1, Toll-like receptor 7 (Homo sapiens) (UniProt Q9NYK1).
T1 sequence (whole entry): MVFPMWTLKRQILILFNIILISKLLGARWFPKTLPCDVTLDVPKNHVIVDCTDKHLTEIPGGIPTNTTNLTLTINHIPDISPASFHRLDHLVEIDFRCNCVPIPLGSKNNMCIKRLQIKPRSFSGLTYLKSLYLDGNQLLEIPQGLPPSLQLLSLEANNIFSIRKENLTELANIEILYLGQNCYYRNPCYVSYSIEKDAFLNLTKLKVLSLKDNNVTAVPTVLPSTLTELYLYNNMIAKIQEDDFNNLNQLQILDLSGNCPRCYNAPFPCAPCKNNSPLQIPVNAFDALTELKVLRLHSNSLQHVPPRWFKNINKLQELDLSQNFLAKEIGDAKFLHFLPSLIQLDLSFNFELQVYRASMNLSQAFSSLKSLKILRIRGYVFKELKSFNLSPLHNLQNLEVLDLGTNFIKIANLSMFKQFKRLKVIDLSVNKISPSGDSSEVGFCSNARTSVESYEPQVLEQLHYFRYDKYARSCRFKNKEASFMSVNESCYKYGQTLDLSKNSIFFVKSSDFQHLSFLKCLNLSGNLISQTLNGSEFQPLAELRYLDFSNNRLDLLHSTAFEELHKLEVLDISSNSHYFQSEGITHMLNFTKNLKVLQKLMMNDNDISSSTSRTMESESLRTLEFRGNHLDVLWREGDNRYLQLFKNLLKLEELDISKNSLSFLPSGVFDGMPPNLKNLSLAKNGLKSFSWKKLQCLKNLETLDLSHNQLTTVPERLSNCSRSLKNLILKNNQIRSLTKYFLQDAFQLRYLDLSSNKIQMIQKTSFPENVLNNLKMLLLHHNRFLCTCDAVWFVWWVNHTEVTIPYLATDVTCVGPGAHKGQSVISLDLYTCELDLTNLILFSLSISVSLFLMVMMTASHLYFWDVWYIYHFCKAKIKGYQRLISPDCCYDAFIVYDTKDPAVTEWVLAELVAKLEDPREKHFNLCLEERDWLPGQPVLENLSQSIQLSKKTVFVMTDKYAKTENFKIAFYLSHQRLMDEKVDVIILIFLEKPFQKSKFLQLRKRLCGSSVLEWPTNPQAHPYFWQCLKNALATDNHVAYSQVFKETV
The experiment in a line: Antagonist activity at human TLR7 expressed in HEK293 cells assessed as decrease in R848-induced NF-kappaB activation-mediated SEAP production at 10^-9 to 10^-5 M after 24 hrs by Quanti-blue-based assay. It is filed as cell-based. In outline:
(§3)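 HEK293 cells stably carrying a human TLR plus an NF-κB-driven SEAP reporter, seeded 5×10^4/well for 24 h at 37 °C, then stimulated: Pam3CSK4 100 µg/mL (TLR1/2), Pam2CSK4 100 µg/mL, poly I:C 5 µg/mL (TLR3), LPS 20 ng/mL (TLR4), flagellin 100 ng/mL (TLR5), R848 1 µg/mL (TLR7, TLR8), CpG-ODN2006 1 µg/mL (TLR9). After 24 h with compound, supernatant mixed with QUANTI-Blue, 1 h 37 °C, OD 620 nm.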

For assay [6], the target named is NF-kappa-B inhibitor alpha (Mus musculus) (UniProt Q9Z1E3). Briefly: Inhibition of LPS-induced IkB-alpha phosphorylation in mouse RAW264.7 cells at 1 to 10 uM preincubated for 1 hr followed by LPS stimulation for 15 to 30 mins by Western blot method. It is filed as cell-based. The procedure, abridged: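 RAW 264.7 cells, 3×10^6 per dish overnight, pretreated 1 h with 1, 5 or 10 µM, then LPS 100 ng/mL for 15 or 30 min; nuclear/cytoplasmic lysates (20–30 µg) run on 10% SDS-PAGE, immunoblotted for phospho/total proteins, GAPDH loading control, ECL, densitometry; three independent experiments.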
Chain of NF-kappa-B inhibitor alpha (Mus musculus) (Q9Z1E3 whole entry): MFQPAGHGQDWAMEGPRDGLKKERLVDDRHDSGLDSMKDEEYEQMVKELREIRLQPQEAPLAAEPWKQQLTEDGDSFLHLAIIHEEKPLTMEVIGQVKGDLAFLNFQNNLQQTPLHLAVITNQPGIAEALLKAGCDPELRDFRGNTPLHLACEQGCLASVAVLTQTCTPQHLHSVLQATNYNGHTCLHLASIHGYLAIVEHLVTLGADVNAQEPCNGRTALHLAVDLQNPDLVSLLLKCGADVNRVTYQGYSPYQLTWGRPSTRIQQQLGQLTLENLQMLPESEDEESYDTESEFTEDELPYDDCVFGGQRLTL

Assay [7] addresses Toll-like receptor 4 (Homo sapiens) (UniProt O00206). The experiment in a line: Antagonist activity at human TLR4 expressed in HEK293 cells assessed as decrease in LPS-induced NF-kappaB activation-mediated SEAP production at 10^-9 to 10^-5 M after 24 hrs by Quanti-blue-based assay. It is filed as cell-based. In outline:
as §3

Assay [8] deals with HeLa. Briefly: Cell cycle arrest in human HeLa cells assessed as accumulation at G0/G1 phase after 24 hrs by propidium iodide staining based flow cytometry. It is filed as functional. In outline:
as §1

The target of assay [9] is Toll-like receptor 1/2 (Homo sapiens) (UniProt O60603+Q15399). The experiment in a line: Antagonist activity at human TLR1/2 expressed in HEK293 cells assessed as decrease in Pam3CSK4-induced NF-kappaB activation-mediated SEAP production at 10^-9 to 10^-5 M after 24 hrs by Quanti-blue-based assay. The assay is classed as cell-based. In outline: as §3
A further assay has as its target TLR2/TLR6 (Homo sapiens) (UniProt O60603+Q9Y2C9). Briefly: Antagonist activity at human TLR2/6 expressed in HEK293 cells assessed as decrease in Pam2CSK4-induced NF-kappaB activation-mediated SEAP production at 10^-9 to 10^-5 M after 24 hrs by Quanti-blue-based assay. The assay is classed as cell-based. In outline:
as §3

The target of assay [10] is Proto-oncogene tyrosine-protein kinase Src (Homo sapiens) (UniProt P12931). Briefly: Inhibition of wild-type human partial length SRC (L240 to L536 residues) expressed in bacterial expression system assessed as residual activity at 10 uM by Kinomescan method relative to control.
Chain of Proto-oncogene tyrosine-protein kinase Src (Homo sapiens) (P12931 2-536 limits assumed): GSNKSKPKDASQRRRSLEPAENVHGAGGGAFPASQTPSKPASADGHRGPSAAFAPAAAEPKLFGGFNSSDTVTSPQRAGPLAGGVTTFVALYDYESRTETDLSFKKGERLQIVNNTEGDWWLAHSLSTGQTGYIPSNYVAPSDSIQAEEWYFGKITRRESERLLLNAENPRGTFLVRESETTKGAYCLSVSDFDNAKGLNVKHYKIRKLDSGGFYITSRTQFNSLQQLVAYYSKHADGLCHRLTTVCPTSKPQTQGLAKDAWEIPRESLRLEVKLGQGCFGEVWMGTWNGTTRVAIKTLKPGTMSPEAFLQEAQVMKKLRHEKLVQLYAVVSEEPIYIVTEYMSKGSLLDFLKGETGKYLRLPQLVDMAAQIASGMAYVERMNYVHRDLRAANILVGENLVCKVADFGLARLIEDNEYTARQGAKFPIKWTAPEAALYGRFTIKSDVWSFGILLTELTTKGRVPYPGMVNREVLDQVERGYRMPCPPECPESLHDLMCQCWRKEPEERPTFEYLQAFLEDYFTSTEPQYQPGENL
Assay [11] has as its system HeLa. The experiment in a line: Cell cycle arrest in human HeLa cells assessed as accumulation at G2/M phase at 10 uM after 24 hrs by propidium iodide staining based flow cytometry (reference value: 15.7%). It is filed as functional. The procedure, abridged: as §1

Chain of Toll-like receptor 4 (Homo sapiens) (O00206 whole entry): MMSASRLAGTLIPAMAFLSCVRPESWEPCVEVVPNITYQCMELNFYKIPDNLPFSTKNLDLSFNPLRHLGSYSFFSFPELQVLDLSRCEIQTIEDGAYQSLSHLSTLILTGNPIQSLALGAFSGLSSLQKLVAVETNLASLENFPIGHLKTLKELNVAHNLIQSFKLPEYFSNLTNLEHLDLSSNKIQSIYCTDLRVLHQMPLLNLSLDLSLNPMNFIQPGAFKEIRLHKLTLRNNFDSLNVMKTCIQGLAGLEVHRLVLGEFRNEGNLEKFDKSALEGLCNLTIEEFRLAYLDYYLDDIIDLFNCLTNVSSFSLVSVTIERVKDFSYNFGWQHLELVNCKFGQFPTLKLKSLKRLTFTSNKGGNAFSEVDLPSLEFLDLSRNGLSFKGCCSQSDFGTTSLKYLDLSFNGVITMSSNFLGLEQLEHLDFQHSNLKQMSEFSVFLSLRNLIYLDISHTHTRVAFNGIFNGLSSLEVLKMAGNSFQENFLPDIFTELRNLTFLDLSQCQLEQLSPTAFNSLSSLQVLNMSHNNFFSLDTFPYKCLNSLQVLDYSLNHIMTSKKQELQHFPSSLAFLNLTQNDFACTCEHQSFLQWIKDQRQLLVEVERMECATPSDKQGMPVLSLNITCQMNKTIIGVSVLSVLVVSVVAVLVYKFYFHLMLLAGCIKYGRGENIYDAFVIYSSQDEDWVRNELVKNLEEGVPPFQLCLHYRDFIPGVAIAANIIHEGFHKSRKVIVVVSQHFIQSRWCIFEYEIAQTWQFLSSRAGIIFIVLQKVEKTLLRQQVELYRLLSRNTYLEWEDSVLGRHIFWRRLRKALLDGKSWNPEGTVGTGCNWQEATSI

For the molecule `O=C(NNC(=O)c1csc(-c2ccc(Cl)cc2Cl)n1)c1ccccn1`, the Activity with HeLa [1] is 48.4%; in the assay with HeLa [8], “Dose-dependent effect”; in assay [10], 75%; in the assay with HeLa [11] it was 3.6%. Also, the inhibition entry in assay [2] is “Dose-dependent effect”. Besides, the IC50 is 370 nM on Protein kinase C (PKC), 79 nM in assay [3] and 720 nM in assay [4]. The inhibition result (in [5]; in assay [6]; in assay [7]; in [9]; on TLR2/TLR6 (Homo sapiens)) was “Active” each time.
